For assay [1], the target named is T1, Estrogen receptor (Rattus norvegicus) (UniProt P06211+Q62986). The assay can be described thus: In vitro affinity for rat Estrogen receptor. It is filed as protein assay.
Assay [2] addresses T2, Estrogen receptor (Mus musculus) (UniProt O08537+P19785). In words: (§1) Uterotrophic effect in immature mice as uterine dry weight(mg) relative to body weight(g) at 2500 ug/day dose. As to conditions: Uterus. Type of assay: functional, tissue-based. The method, boiled down: (§2)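 Dorfman uterine weight test for estrogenic and antiestrogenic activity. Compounds were dissolved in arachis oil and given subcutaneously. Uterine weight was the read-out.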

Assay [3] has as its target T2, Estrogen receptor (Mus musculus). In words: (§3) Uterotrophic effect in immature mice as uterine dry weight(mg) relative to body weight(g) at 500 ug/day dose. As to conditions: Uterus. Type of assay: functional, tissue-based. A digest of the protocol: as §2
For assay [4] the target is unchanged. In words: (§4) Uterotrophic effect in immature mice as uterine dry weight(mg) relative to body weight(g) at 1000 ug/day dose. As to conditions: Uterus, in the assay text read “100 ug/day” for “1000 ug/day”. It is filed as functional, tissue-based. The method, boiled down: as §2
Assay [5] has the same target. The assay can be described thus: (§5) Uterotrophic effect in immature mice as uterine dry weight(mg) relative to body weight(g) at 0 ug/day dose. It is filed as functional, tissue-based. As to conditions: Uterus. The method, boiled down:
as §2

The target in assay [6] is T1, Estrogen receptor (Rattus norvegicus). In words: In vitro association constant when complexed with the Estrogen receptor in Sprague-Dawley rat; Inhibition less than 10% at a ratio of [3H]estradiol/substance of 10e-4 M. It is filed as protein assay.
Assay [7] concerns the target T2, Estrogen receptor (Mus musculus). In words: Uterotrophic effect in immature mice as uterine dry weight(mg) relative to body weight(g) at 5000 ug/day dose. Type of assay: functional, tissue-based. To be noted: Uterus. A digest of the protocol: as §2
Assay [8] has the same target. The assay can be described thus: Uterotrophic effect in immature mice as uterine dry weight(mg) relative to body weight(g) at 20 ug/day dose. It is filed as functional, tissue-based. To be noted: Uterus. The method, boiled down:
as §2

Assay [9] shares this target. Described as §4. As to conditions: Uterus. Type of assay: functional, tissue-based. The method, boiled down:
(§6)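 Dorfman uterine weight test for estrogenic and antiestrogenic properties. Compounds were dissolved in arachis oil and given sc. Other details are in an earlier paper.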

The target is the same in assay [10]. In words: Uterotrophic effect in immature mice as uterine dry weight(mg) relative to body weight(g) at 100 ug/day dose. It is filed as functional, tissue-based. To be noted: Uterus. A digest of the protocol: as §6
Assay [11] shares this target. The description is as §5. To be noted: Uterus. Type of assay: functional, tissue-based. A digest of the protocol: as §6
This is another data set of the same source.

The target is the same in assay [12]. The description is as §1. Type of assay: functional, tissue-based. To be noted: Uterus. A digest of the protocol: as §6
This is another data set of the same source.

Assay [13] shares this target. The description is as §3. It is filed as functional, tissue-based. To be noted: Uterus. The method, boiled down:
as §6
This is another data set of the same source.

Assay [14] shares this target. The assay can be described thus: Uterotrophic effect in immature mice as uterine dry weight(mg) relative to body weight(g) at 400 ug/day dose. It is filed as functional, tissue-based. To be noted: Uterus. A digest of the protocol: as §2
Assay [15] has the same target. In words: Uterotrophic effect in immature mice as uterine dry weight(mg) relative to body weight(g) at 2400 ug/day dose. As to conditions: Uterus. Type of assay: functional, tissue-based. A digest of the protocol: as §2
The target is the same in assay [16]. The assay can be described thus: Uterotrophic effect in immature mice as uterine dry weight(mg) relative to body weight(g) at 80 ug/day dose. Type of assay: functional, tissue-based. To be noted: Uterus. The method, boiled down:
as §2

Assay [17] shares this target. The assay can be described thus: Uterotrophic effect in immature mice as uterine dry weight(mg) relative to body weight(g) at 24 ug/day dose. It is filed as functional, tissue-based. To be noted: Uterus. A digest of the protocol: as §2

T2 sequence (O08537 whole entry, looked up): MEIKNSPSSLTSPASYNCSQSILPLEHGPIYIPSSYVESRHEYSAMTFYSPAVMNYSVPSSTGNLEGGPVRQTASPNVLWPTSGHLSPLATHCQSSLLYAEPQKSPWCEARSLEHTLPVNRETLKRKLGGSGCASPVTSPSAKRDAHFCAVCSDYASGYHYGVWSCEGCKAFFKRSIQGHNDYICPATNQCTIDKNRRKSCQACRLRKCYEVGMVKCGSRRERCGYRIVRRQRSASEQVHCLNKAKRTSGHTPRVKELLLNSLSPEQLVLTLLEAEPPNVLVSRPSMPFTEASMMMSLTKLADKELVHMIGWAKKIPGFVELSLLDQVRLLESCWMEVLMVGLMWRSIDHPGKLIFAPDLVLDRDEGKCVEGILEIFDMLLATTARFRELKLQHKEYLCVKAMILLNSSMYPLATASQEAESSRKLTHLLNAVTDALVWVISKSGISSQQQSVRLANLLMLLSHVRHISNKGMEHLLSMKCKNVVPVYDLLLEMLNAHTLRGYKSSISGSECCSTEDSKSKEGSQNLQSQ
T2 sequence (P19785 whole entry, looked up): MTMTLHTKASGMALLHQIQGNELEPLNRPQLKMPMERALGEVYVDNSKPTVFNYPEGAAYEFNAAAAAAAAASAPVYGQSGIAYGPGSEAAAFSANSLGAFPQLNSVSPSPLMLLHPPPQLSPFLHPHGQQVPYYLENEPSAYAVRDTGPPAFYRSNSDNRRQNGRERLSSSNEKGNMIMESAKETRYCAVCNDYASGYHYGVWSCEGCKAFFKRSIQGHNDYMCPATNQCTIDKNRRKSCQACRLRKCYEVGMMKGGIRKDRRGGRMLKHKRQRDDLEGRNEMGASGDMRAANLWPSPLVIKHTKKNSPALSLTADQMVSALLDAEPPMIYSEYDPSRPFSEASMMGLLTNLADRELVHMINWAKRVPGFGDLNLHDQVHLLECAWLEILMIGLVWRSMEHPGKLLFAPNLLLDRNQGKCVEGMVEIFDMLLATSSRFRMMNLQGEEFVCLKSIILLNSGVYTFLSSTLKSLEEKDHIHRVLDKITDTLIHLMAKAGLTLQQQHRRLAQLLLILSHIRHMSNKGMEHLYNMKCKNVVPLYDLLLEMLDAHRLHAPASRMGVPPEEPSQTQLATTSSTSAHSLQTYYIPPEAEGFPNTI

As for `CC[C@H](c1ccc(O)cc1)[C@@H](CC)c1ccc(O)cc1`, the Ka in assay [1] worked out at 8.3e+08. For the compound `CCN1CN(CC)C(c2c(Cl)cccc2Cl)C1c1c(Cl)cccc1Cl` (cis isomer), the Effect in [2] was 22.3; in assay [3] it was 19.7; in assay [4], 17.1; in assay [5] it was 12.8. This compound registered a Ka in [1] of 200000. Regarding `CCN1CN(CC)C(c2cc(Cl)cc(Cl)c2)C1c1cc(Cl)cc(Cl)c1` (cis isomer), the inhibition in [6] was under 10%. With `CCCCNC(c1c(Cl)cccc1Cl)C(NCCCC)c1c(Cl)cccc1Cl` (stereo in doubt), in assay [6], the inhibition was under 10%.

Turning to `CCCCNC(c1ccc(Cl)c(Cl)c1)C(NCCCC)c1ccc(Cl)c(Cl)c1` (stereo in doubt), in assay [6], the inhibition was under 10%. With `CCCCNC(c1ccc(Cl)cc1Cl)C(NCCCC)c1ccc(Cl)cc1Cl` (stereo in doubt), the inhibition in [6] is under 10%. Regarding `CCCN1CN(CCC)C(c2c(Cl)cccc2Cl)C1c1c(Cl)cccc1Cl` (stereo in doubt), the Effect amounted to 19.7 in assay [2]; 16.2 in assay [3]; 24.5 in assay [7]; 17.7 in [4]; 12.8 in assay [5]. In addition, the Ka in assay [1] amounted to 320000. In the case of `CCCNC(c1c(Cl)cccc1Cl)C(NCCC)c1c(Cl)cccc1Cl` (stereo in doubt), the Effect in assay [2] is 31.3; in [3], 22.6; in [8] it was 14.8; in assay [4], 17.5; in assay [5], 12.9. Besides, in [1], the Ka came to 2.3e+06. Turning to `CCCNC(c1ccc(Cl)cc1Cl)C(NCCC)c1ccc(Cl)cc1Cl` (stereo in doubt), the inhibition in assay [6] was under 10%. Turning to `CCN1CN(CC)C(c2ccc(Cl)c(Cl)c2)C1c1ccc(Cl)c(Cl)c1` (stereo in doubt), in assay [6], the inhibition was under 10%. On to `CCN1CN(CC)C(c2ccc(Cl)cc2Cl)C1c1ccc(Cl)cc1Cl` (stereo in doubt), for which, in [6], the inhibition is under 10%. For `CCNC(c1c(Cl)cccc1Cl)C(NCC)c1c(Cl)cccc1Cl` (stereo in doubt), the Effect in assay [9] was determined as 27.4; in assay [10] it was 22.7; in [11], 12.8; in assay [12] it was 35.6; in [13], 23.5. Besides, in assay [1], the Ka was 670000. In the case of `CCNC(c1cc(Cl)cc(Cl)c1)C(NCC)c1cc(Cl)cc(Cl)c1` (stereo in doubt), the inhibition in assay [6] is under 10%.

Consider `CCNC(c1ccc(Cl)c(Cl)c1)C(NCC)c1ccc(Cl)c(Cl)c1` (stereo in doubt), for which, in [6], the inhibition was under 10%. Take `CCNC(c1ccc(Cl)cc1Cl)C(NCC)c1ccc(Cl)cc1Cl` (stereo in doubt): the inhibition in assay [6] was under 10%. For `CNC(c1c(Cl)cccc1Cl)C(NC)c1c(Cl)cccc1Cl` (stereo in doubt), the Ka in [1] is 91000. As for `CNC(c1ccc(Cl)cc1Cl)C(NC)c1ccc(Cl)cc1Cl` (stereo in doubt), in assay [6], the inhibition was under 10%. In the case of `CNC(c1ccc(Cl)cc1Cl)C(NC)c1ccc(Cl)cc1Cl` (stereo in doubt; 2a (d,l)), the inhibition in assay [6] is under 10%. `CCNC(c1ccc(Cl)cc1Cl)C(NCC)c1ccc(Cl)cc1Cl` (stereo in doubt; 2b (d,l)): the inhibition in [6] is under 10%. Take `CCCNC(c1ccc(Cl)cc1Cl)C(NCCC)c1ccc(Cl)cc1Cl` (stereo in doubt; 2c (d,l)): the inhibition in [6] is under 10%.

Consider `CCCCNC(c1ccc(Cl)cc1Cl)C(NCCCC)c1ccc(Cl)cc1Cl` (stereo in doubt; 2d (d,l)), for which the inhibition in assay [6] was under 10%. As to `CNC(c1c(Cl)cccc1Cl)C(NC)c1c(Cl)cccc1Cl` (stereo in doubt; 2e (d,l)), the Ka in assay [1] worked out at 140000. For the compound `CCNC(c1c(Cl)cccc1Cl)C(NCC)c1c(Cl)cccc1Cl` (stereo in doubt; 2f (d,l)), the Ka in assay [1] worked out at 130000. As to `CCCNC(c1c(Cl)cccc1Cl)C(NCCC)c1c(Cl)cccc1Cl` (stereo in doubt; 2g (d,l)), the Effect in assay [3] worked out at 27.1; in [8], 15.5; in [4], 19.6; in assay [5] it was 12.9. The compound further gave a Ka in [1] of 830000. Turning to `CCCCNC(c1c(Cl)cccc1Cl)C(NCCCC)c1c(Cl)cccc1Cl` (stereo in doubt; 2h (d,l)), the inhibition in assay [6] is under 10%. Same read-out and setting: for `CCNC(c1ccc(Cl)c(Cl)c1)C(NCC)c1ccc(Cl)c(Cl)c1` (stereo in doubt; 2i (d,l)) the value was under 10%. For `CCCCNC(c1ccc(Cl)c(Cl)c1)C(NCCCC)c1ccc(Cl)c(Cl)c1` (stereo in doubt; 2k (d,l)), the inhibition in assay [6] is under 10%. As for `CCNC(c1cc(Cl)cc(Cl)c1)C(NCC)c1cc(Cl)cc(Cl)c1` (stereo in doubt; 21 (d,l)), in assay [6], the inhibition is under 10%. Regarding `CCCCN1CN(CCCC)C(c2c(Cl)cccc2Cl)C1c1c(Cl)cccc1Cl` (stereo in doubt; cis), the inhibition in assay [6] is under 10%. In [1], `CN1CN(C)C(c2c(Cl)cccc2Cl)C1c1c(Cl)cccc1Cl` (stereo in doubt; cis) yielded a Ka of 180000. `CCCCN1CN(CCCC)C(c2c(Cl)cccc2Cl)C1c1c(Cl)cccc1Cl` (stereo in doubt; trans): the inhibition in assay [6] was under 10%. Consider `CN1CN(C)C(c2c(Cl)cccc2Cl)C1c1c(Cl)cccc1Cl` (stereo in doubt; trans), for which the Ka in assay [1] stood at 480000. With `CCCN1CN(CCC)C(c2c(Cl)cccc2Cl)C1c1c(Cl)cccc1Cl` (trans isomer), the Effect was found to be 43 in [2]; 28 in assay [3]; 19.6 in assay [8]; 21.4 in assay [4]; 12.9 in assay [5]. For the same compound, in assay [1], the Ka stood at 1.6e+06.

Take `CCN1CN(CC)C(c2c(Cl)cccc2Cl)C1c1c(Cl)cccc1Cl` (trans isomer): the Effect amounted to 38.1 in [14]; 46.2 in assay [15]; 24.2 in assay [16]; 14.9 in assay [5]; 22.8 in assay [17]. Also, the Ka in [1] amounted to 200000.

Regarding `CCN1CN(CC)C(c2cc(Cl)cc(Cl)c2)C1c1cc(Cl)cc(Cl)c1` (trans isomer), the inhibition in assay [6] is under 10%. Regarding `CCN1CN(CC)C(c2ccc(Cl)c(Cl)c2)C1c1ccc(Cl)c(Cl)c1` (trans isomer), in [6], the inhibition was under 10%. On to `CCN1CN(CC)C(c2ccc(Cl)cc2Cl)C1c1ccc(Cl)cc1Cl` (trans isomer), for which, in assay [6], the inhibition was under 10%.

One may read the inhibition as the drop in the measured response relative to a control, in per cent.
